# EBNA-1 inhibitor: EBNA-1 DNA-binding inhibitors, primary screen, biochemical, fluorescence polarization | inhibition, % at 14.8 µM | 300,000 tested, 0.34% active; in the data active = inhibition above about 28%
# ZTA DNA inh: ZTA (EBV) inhibition in EBNA-1 counter-screen; P03206; ZTA-DNA binding, fluorescence polarization; inhibition, % at 11 µM; 320,000 tested, 0.15% active; AID 2234; in the data active = inhibition above about 33%
# Target sequence (P03206 whole entry, looked up): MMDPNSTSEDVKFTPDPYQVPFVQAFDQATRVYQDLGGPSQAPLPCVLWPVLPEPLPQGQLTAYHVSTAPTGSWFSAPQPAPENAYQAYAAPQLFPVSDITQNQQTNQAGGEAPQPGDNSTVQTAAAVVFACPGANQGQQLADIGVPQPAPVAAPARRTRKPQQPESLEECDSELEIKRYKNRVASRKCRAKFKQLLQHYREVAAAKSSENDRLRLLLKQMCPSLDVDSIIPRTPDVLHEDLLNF
# DNA FID counter: compounds displacing fluorescent DNA intercalator, primary screen, artefact control for HCV NS3 helicase inhibitor project, biochemical, FID fluorescence. DNA fluorescent intercalator displacement. inhibition, % at 7.9 µM. 290,000 tested, 0.17% active. AID 1845, 2009; in the data active = inhibition above about 37%;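 note: 0% = vehicle and 100% = reference compound; higher means more ethidium bromide displaced from hairpin DNA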
# FGF22 binding: binders of human FGF22 protein, primary screen, FGF22 synaptogenesis inhibitor project, biophysical, thermal shift, single point; Fibroblast growth factor 22 (Homo sapiens), Q9HCT0; recombinant FGF22 thermal shift, SYPRO orange fluorescence; percent of sucrose octasulfate shift, DMSO zero; 340,000 tested, 1.5% active; activity (Tm shift, normalised), % at 9.99 µM;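 active = mean Tm shift, scaled 0 neutral to 100 positive control, at about 1.3% or above, every replicate too, limit read from the data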
# Target sequence (Q9HCT0 whole entry, looked up): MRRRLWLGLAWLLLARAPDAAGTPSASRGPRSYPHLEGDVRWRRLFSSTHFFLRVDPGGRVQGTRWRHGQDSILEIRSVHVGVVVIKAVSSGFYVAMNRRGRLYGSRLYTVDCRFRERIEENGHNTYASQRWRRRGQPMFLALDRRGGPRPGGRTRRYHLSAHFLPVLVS
# GRIN3A LBD mod: binders of NR3A ligand-binding domain, primary screen, biophysical, differential scanning fluorimetry, uHTS. Tm shift relative to glycine control, % at 25 µM. 340,000 tested, 2.5% active. NR3A LBD differential scanning fluorimetry, Tm shift; 0% = protein alone, 100% = glycine-bound protein. AID 1259313, 2017;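 active = melting temperature shift of at least 10% of the positive control shift, at one fixed dose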
# HCV NS3 hel inh: inhibitors of HCV NS3 helicase, primary screen, biochemical, Cy5 molecular beacon fluorescence; Hepatitis C virus NS3 helicase; NS3 helicase DNA unwinding; inhibition, % at 10.9 µM; 290,000 tested, 0.56% active; AID 1800, 2009;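 active = inhibition above the mean of all tested compounds plus 3 SD, set per campaign, cut at about 35% in these data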;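 note: 0% = DMSO wells and 100% = thioflavine S control wells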
#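 Control set: DMSO versus 110 µM thioflavine S; Material: NS3 helicase fragment of HCV; Measured by: Cy5 fluorescence at 0 and 60 min, beacon hairpin quenching; Read-out basis: percent inhibition from t60/t0 fluorescence ratio; Times: reaction time 60 min, 25 °C; Repeats: single replicate; Compound dosing: single dose, 10.9 µM nominal final, DMSO 0.8% final.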
# * marks the source's active call; other numbers are inactive results; · = not tested or not shown. Sampled rows, rich in hits. Any-hit rate of the full collection: about 3.6%.
SMILES,EBNA-1 inhibitor,ZTA DNA inh,DNA FID counter,FGF22 binding,GRIN3A LBD mod,HCV NS3 hel inh
Nc1ccccc1C(=O)NCc1ccc(Cl)cc1,-7.5,-10.2,0.5,·,12.0*,-2.1
CCOc1ccc2nc(N(CCCN(C)C)C(=O)c3ccc4c(c3)CCCC4)sc2c1,6.6,-1.1,39.0*,0.0,0.9,-29.6
O=C(COC(=O)c1c2c(nc3ccccc13)/C(=C\c1cccs1)CCC2)Nc1ccccc1,7.5,5.7,5.0,-0.1,16.8*,1.9
CC1CCCCN1C(=O)CCNC(=O)Cn1cnc2ccccc2c1=O (configuration not stated),-5.5,0.6,-11.2,0.1,-0.2,5.2
Cc1ccc(-c2ccc(/C=N/NC(=O)c3ccccc3O)o2)cc1,1.2,14.4,-5.0,·,·,10.0
O=[N+]([O-])c1cc(C(F)(F)F)ccc1NCCc1c[nH]c2ccccc12,1.6,6.1,21.6,·,29.1*,29.3
Cc1cccc2[nH]c(-c3ccc(NC(=O)c4ccco4)cc3)nc12,-3.4,1.0,12.3,·,31.4*,-9.9
C=CCNC(=O)/C(C#N)=C/c1ccccc1OCc1ccc(C(=O)OC)cc1,18.6,-0.9,-11.3,0.1,33.7*,-13.8
C=CCOc1ccc(C=NNc2ccc(S(=O)(=O)Nc3ccccc3C(=O)O)cc2[N+](=O)[O-])cc1OC,·,·,·,0.5,9.5,·
O=C(C1CC1)N1CC2(C1)[C@H](c1ccccc1)[C@@H](CO)N2C(=O)c1cccnc1,·,·,·,-0.1,·,·
O=C1N=c2ccc(Br)cc2=C1c1sc(=S)n(NS(=O)(=O)c2ccccc2)c1O,6.7,-22.3,0.9,0.0,-11.2,-12.5
COc1ccccc1N(CC(=O)Nc1cccc(C(F)(F)F)c1)S(C)(=O)=O,-3.0,-0.7,-4.5,0.1,0.4,1.8
COc1ccc(C(=O)Nc2ccc(Nc3ccccc3)cc2)cc1Br,-4.8,4.5,·,0.1,24.3*,·
Cc1noc(C)c1NC(=O)N(C)C[C@@H]1Oc2c(NS(=O)(=O)c3ccc(Cl)cc3)cccc2C(=O)N([C@H](C)CO)C[C@H]1C,·,·,·,0.0,·,·
CS(=O)(=O)c1ccc(-c2cccc(NC(=O)c3ccco3)c2)nn1,-9.7,-8.0,·,0.3,-0.3,·
NC(=S)N/N=C\c1ccc(-c2cccc(Cl)c2Cl)o1,12.5,-1.3,-7.5,·,27.4*,4.1
CC(C)C#Cc1cnc2c(c1)C(=O)N([C@H](C)CO)C[C@@H](C)[C@H](CN(C)C(=O)Nc1ccccc1)O2,·,·,·,-0.1,·,·
Cc1cccc(-n2[nH]c(C)c(C=Nc3ccc4[nH]c(=O)[nH]c4c3)c2=O)c1,1.3,-16.1,0.5,-0.2,31.9*,1.8
Cc1cc([N+](=O)[O-])nn1CCCC(=O)Nc1sc2c(c1C(N)=O)CCCC2,-11.5,10.2,-0.6,·,16.8*,2.3
Cc1ncsc1C(=O)Nc1cccc(C(F)(F)F)c1,9.7,21.2,-1.0,0.3,27.0*,-0.5
CCOc1ccc(CNc2ccc(N3CCCC3)cc2)cc1,79.0*,85.8*,-1.9,-0.1,-2.0,12.7
CN(C)C(=O)c1cccc(-c2ccc3c(c2)[C@@H]2[C@@H](CCN2S(=O)(=O)c2ccccc2)[C@@H](CO)N3)c1,·,·,·,-0.4,·,·
CN(C1=C(NC(=O)c2ccccc2)C(=O)c2ccccc2C1=O)C1CCS(=O)(=O)C1 (configuration not stated),-0.3,8.9,1.1,0.2,·,-18.8
Cc1nn(-c2ccccc2)c(C)c1C(=O)OC(C)C(=O)Nc1ccc(C(N)=O)cc1 (configuration not stated),·,·,·,43.0*,-1.0,·
O=C(COc1ccccc1)Nc1ccc(NC(=O)c2ccco2)cc1,-9.4,4.8,-13.2,44.3*,8.6,9.1
C[C@@H](NC(=O)C[C@@H]1C=C[C@H](NC(=O)Cc2ccccn2)[C@@H](CO)O1)c1ccccc1,·,·,·,0.1,·,·

# Screens: PubChem, several laboratories
